The results in this text go back to ChEMBL document CHEMBL1132930, “Characterization of the binding site of the histamine H(3) receptor. 2. Synthesis, in vitro pharmacology, and QSAR of a series of monosubstituted benzyl analogues of thioperamide” (J Med Chem, 2000).

Molecules are shown by their SMILES.

Histamine H3 receptor, sequence (Q9JI35 whole entry): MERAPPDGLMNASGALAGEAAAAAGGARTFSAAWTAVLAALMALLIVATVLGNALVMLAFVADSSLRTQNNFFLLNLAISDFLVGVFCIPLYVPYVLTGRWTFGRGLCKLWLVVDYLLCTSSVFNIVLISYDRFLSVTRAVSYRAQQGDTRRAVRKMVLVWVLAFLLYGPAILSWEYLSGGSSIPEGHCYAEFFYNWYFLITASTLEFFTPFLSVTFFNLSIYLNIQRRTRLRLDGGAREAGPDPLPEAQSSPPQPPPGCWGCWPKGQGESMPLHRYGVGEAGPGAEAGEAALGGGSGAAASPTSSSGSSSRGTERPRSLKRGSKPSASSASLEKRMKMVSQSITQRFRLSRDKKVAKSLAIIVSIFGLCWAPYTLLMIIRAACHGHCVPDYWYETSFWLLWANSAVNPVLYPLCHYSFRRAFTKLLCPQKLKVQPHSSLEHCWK

One assay addresses Histamine H3 receptor (Cavia porcellus, UniProt Q9JI35). Put plainly: In vitro histamine H3 receptor antagonist activity was determined on guinea pig jejunum. The class given is functional, tissue-based. To be noted: read-out: pA2 (converted). In outline: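 Guinea pig jejunum preparations, electrically stimulated to give contractile responses (acetylcholine release). H3 agonists inhibit these responses in a concentration-dependent way. Antagonist pA2 derived from that agonist inhibition, per a previously described method.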
`S=C(NCc1ccccc1Cl)N1CCC(c2cnc[nH]2)CC1`: the Kb was 6.17 nM.
Still for that read-out and setting: in the case of `S=C(NCc1ccccc1)N1CCC(c2c[nH]cn2)CC1` it was 47.9 nM.
As for `Fc1ccc(C/N=C(\S)N2CCC(c3c[nH]cn3)CC2)cc1`, the Kb is 562 nM.
For the compound `S=C(NCc1ccccc1I)N1CCC(c2c[nH]cn2)CC1`, the Kb is 7.41 nM.
As for `S=C(NCc1ccc(Br)cc1)N1CCC(c2c[nH]cn2)CC1`, the Kb is 339 nM.
For `S=C(NCc1ccc(I)cc1)N1CCC(c2c[nH]cn2)CC1`, the Kb was 166 nM.
On the same count and under the same terms, the value for `S=C(NCc1cccc(I)c1)N1CCC(c2c[nH]cn2)CC1` was 15.8 nM; that for `S=C(NCc1cccc(Br)c1)N1CCC(c2c[nH]cn2)CC1` was 33.9 nM; that for `Cc1ccccc1C/N=C(\S)N1CCC(c2c[nH]cn2)CC1` was 95.5 nM.
Still for that read-out and setting: in the case of `S=C(NCc1ccc(Cl)cc1)N1CCC(c2c[nH]cn2)CC1` it was 61.7 nM.
Consider `Fc1cccc(C/N=C(\S)N2CCC(c3c[nH]cn3)CC2)c1`, for which the Kb is 363 nM.
Turning to `S=C(NCc1ccccc1Br)N1CCC(c2c[nH]cn2)CC1`, the Kb is 14.5 nM.
With `CC(C)(C)c1ccccc1C/N=C(\S)N1CCC(c2c[nH]cn2)CC1`, the Kb is 28.8 nM.
On to `Fc1ccccc1C/N=C(\S)N1CCC(c2c[nH]cn2)CC1`, for which the Kb was 912 nM.
The same measure, in the same setting: the value for `S=C(NCc1cccc(Cl)c1)N1CCC(c2c[nH]cn2)CC1` was 38.9 nM.

The target of another assay is Histamine H3 receptor (Cavia porcellus) (UniProt Q9JI35). The following applies: Jejunum.
Histamine H3 receptor (Cavia porcellus), sequence (Q9JI35 whole entry): as above
The compound `C[C@@H](N)Cc1c[nH]cn1` gave a pD2 of 7.8.
